# Bioassay records: PubChem BioAssay, several laboratories
# The full list was thinned out, with hits kept by preference.
# UPR CHOP act = activators of apoptotic arm of unfolded protein response (CHOP) | activation, % at 10 µM | AID 449763 | CHO-CHOP luciferase reporter, UPR activation, luminescence; percent of tunicamycin response over DMSO baseline | 0.34% of 330,000 active;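 active = at 10 µM dose, activation of 40% or more, normalized to positive control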;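 also: 100% = tunicamycin at 10 µg/mL and 0% = DMSO alone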
#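 Test system: CHO CHOP reporter cells. Input: 500 CHO-CHOP cells per well. Medium: F12 with 10% FBS. Technique: luciferase luminescence. Measure: percent activation relative to tunicamycin control. Dosing: 10 µM compound, 0.5% DMSO. Timing: 16-18 h cell attachment, then 6 h compound exposure, 37 °C.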
# Cardio protect = modulators protecting cardiomyocytes from myocardial damage | H9c2 cardiomyocytes, H2O2 injury protection, ATPLite, 2 h | protection from H2O2 cell death, % at 20 µM | 0.63% of 360,000 active | AID 588492;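 active = compounds giving at least 50% protection of heart cells from peroxide-induced death in the single-dose screen, raw or plate-pattern-corrected value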;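 also: 0% = DMSO wells with peroxide and 100% = DMSO wells without peroxide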
# iPSC survival up = increases survival of single human iPS cells; hiPSC single-cell survival, ATPlite luminescence; 100% = ROCK inhibitor wells, 0% = DMSO; survival enhancement, % at 20 µM; 0.044% of 360,000 active; AID 602274; in the data active = survival enhancement above about 18%;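 also: cells exposed to compounds for 16 hours before the ATP read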
# XBP1 UPR activ = activators of adaptive arm of unfolded protein response (XBP1) | activation, % at 20 µM | 0.33% of 330,000 active | CHO-XBP1 luciferase reporter, IRE1-XBP1 UPR activation, luminescence; percent of tunicamycin response, DMSO as zero;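 active = versus positive control, 20 µM dose yields 30% or more activation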;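 also: 100% = tunicamycin at 10 µg/mL and 0% = DMSO only wells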
#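 Signal: luciferase luminescence; Assay system: CHO-XBP1 luciferase reporter cells; Amount: one thousand reporter cells per well; Dosing: 20 µM single concentration, DMSO 1%; Benchmarks: high control tunicamycin 10 µg/mL final, low control DMSO vehicle only; Schedule: 6 h compound exposure at 37 °C, 5% CO2; Evaluation: percent activation relative to tunicamycin reference.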
# CHOP inh = inhibitors of CHOP induction in ER stress response. CHO-K1 CHOP-promoter luciferase, tunicamycin-induced, 15-18 h. inhibition, % at 10 µM. 3.8% of 220,000 active;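 active = compounds that reduced the stress-induced luciferase reporter signal by more than about 70% of percent inhibition, limit read from the data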;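 also: 0% = tunicamycin plus vehicle and 100% = wells without tunicamycin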
# CHOP confirm = confirmation of CHOP induction inhibitors. 45% of 2,100 active. shares compounds with CHOP inh. AID 504437. inhibition, % at 10 µM. CHO-CHOP promoter luciferase reporter, tunicamycin-induced, luminescence;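 active = mean of three repeat readings of reporter signal inhibition above a set limit, cut at about 70% in these data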;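 also: 0% = tunicamycin plus vehicle and 100% = wells lacking tunicamycin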
# * hit, by the source's call; nt = no result shown.
SMILES,UPR CHOP act,Cardio protect,iPSC survival up,XBP1 UPR activ,CHOP inh,CHOP confirm
CCc1nc(SCC(=O)Nc2nccs2)c2oc3ccccc3c2n1,-1.0,-12.3,4.9,21.2,101.8*,22.6
Clc1ccc(C(c2cccs2)N2CCNCC2)cc1 (stereo not given),nt,7.3,-2.3,nt,nt,nt
O=S(=O)(c1ccc(Cl)cc1)c1cnc(-c2cccnc2)nc1-c1ccccc1,1.4,-6.1,5.0,1.4,99.5*,12.4
Cc1cc(S(=O)(=O)Nc2ccc3ccccc3c2)c(C)s1,-1.9,-11.1,-1.1,-1.3,110.6*,51.6
Cc1ccc(-n2c(C)cc(C3N=C(N)Nc4nc5ccccc5n43)c2C)c(C)c1 (stereo not given),-1.7,-18.1,-0.2,-0.3,100.0*,61.8
CCOC(=O)c1c(NC(=O)C2=C(C)NC(=S)NC2c2ccc(CC)cc2)sc(C)c1C (stereo not given),0.2,nt,nt,2.6,97.2*,57.1
CC(C)OC(=O)N(C)C[C@@H]1OCc2cn(nn2)CCCC(=O)N([C@@H](C)CO)C[C@H]1C,nt,-4.4,2.1,nt,nt,nt
Cc1cc(=O)oc(C)c1C(=O)OCC(=O)c1ccccc1,0.8,5.0,1.6,-1.1,-10.2,nt
Cc1ccc(C(=O)CN2/C(=C(\O)c3ccccc3)C(=O)c3ccccc3S2(=O)=O)c(C)c1,-1.0,2.0,-1.6,4.8,105.8*,28.0
Cn1c(=O)[nH]c(=O)c2c1nc([N+](=O)[O-])n2Cc1ccccc1,-7.9,-10.8,7.1,-8.8,106.5*,121.3*
Cc1cc(=O)n2c(C(=O)Nc3ccc(C)c(C)c3)c(C(=O)Nc3ccccc3)sc2n1,2.4,18.4,0.3,-0.1,97.2*,25.5
C#CCOc1ccc(Cl)cc1/C=N/O,0.3,-3.3,0.5,2.1,18.0,nt
O=[N+]([O-])c1cccc(/C=N/Nc2nc(N3CCOCC3)nc(N3CCOCC3)n2)c1,-0.1,19.7,-0.8,5.1,21.9,nt
O=C(Cc1ccc(NC(=O)C2CCN(C(=O)C3CCCCC3)CC2)cc1)Nc1cccc(C(=O)N2CCCCC2)c1,nt,-7.2,0.7,nt,nt,nt
CCc1ccc(C(=O)COC(=O)C(CCSC)NC(=O)C23CC4CC(CC(C4)C2)C3)cc1 (stereo not given),-1.3,-7.8,3.4,4.9,19.5,nt
COc1ccc(-c2nc(SCc3ccccc3)n(C(=O)c3ccco3)n2)cc1,3.7,-5.5,-2.9,3.1,12.4,nt
O=S(=O)(O)c1cccc2cccc(Nc3ccccc3)c12,-1.6,0.8,-0.2,6.1,nt,nt
O/N=C/c1cc(Cl)ccc1OCc1cccc2ccccc12,3.2,nt,nt,4.0,112.7*,30.8
COc1ccc(CC(=O)Nc2sc3c(c2C(N)=O)CCCC3)cc1,2.0,-9.8,-0.7,3.9,nt,nt
CCOC(=O)c1ccc(NC(=O)c2nc[nH]c2C(=O)N[C@@H](C)C(=O)OC(C)(C)C)cc1,0.9,44.2,-3.1,-3.4,97.5*,103.8*
CCN(CCO)c1ncnc2c1sc1nc(C(C)C)c3c(c12)CC(C)(C)OC3,0.3,59.8*,5.3,13.1,99.2*,102.8*
COc1cc(/C=C2/C(=O)c3cccc([N+](=O)[O-])c3C2=O)c(Br)cc1O,nt,-14.4,-1.3,nt,107.3*,4.0
O=C(c1ccc(COc2ccc(Cl)cc2)o1)N1N=C(C(F)F)CC1(O)C(F)F (stereo not given),-1.0,-12.2,-0.2,-2.4,108.5*,130.0*
COc1cccc(CN(C)C(=O)CNC(=O)c2ccc3c(c2)OCO3)c1OC,-1.6,1.0,0.0,-5.1,nt,nt
O=C1NC[C@@H](CCCCN2C[C@H](Cc3ccccc3)N(CCc3ccccc3)C(=O)C2=O)N(CCc2ccccc2)C1=O,nt,nt,-0.3,nt,nt,nt
SMILES,UPR CHOP act,Cardio protect,iPSC survival up,XBP1 UPR activ,CHOP inh,CHOP confirm
Cc1cccc(NC(=S)NC(NC(=O)OCc2ccccc2)C(Cl)(Cl)Cl)c1 (stereo not given),1.6,-17.2,-1.2,-3.9,106.3*,103.1*
O=C(/C=C/Nc1ccc(S(=O)(=O)Nc2ncccn2)cc1)c1ccc(Cl)c(Cl)c1,0.7,-2.1,4.1,-0.6,102.3*,4.8
FC(F)(F)c1cccc(CN2CCC(c3cc(-c4cccs4)n[nH]3)CC2)c1,0.6,-5.5,2.1,-2.2,103.8*,94.0*
Cc1nc2oc(C(=O)c3ccc(Br)cc3)c(N)c2c2c1COC(C)(C)C2,0.8,11.4,8.0,5.3,100.8*,-61.5
COc1ccccc1CNC(=O)c1cn(C)c2ccc(S(=O)(=O)N3CCCC3)cc2c1=O,0.7,5.7,-0.4,-2.1,106.1*,51.5
CCc1ccc(OCC(=O)NC(NC(=S)Nc2ccc(C)cc2C)C(Cl)(Cl)Cl)cc1 (stereo not given),2.7,4.7,-0.5,2.1,108.1*,113.3*
CCOC1=C2[C@@H](CN(S(=O)(=O)c3ccc(C)cc3)[C@H]2c2ccccc2F)[C@H]2C(=O)N(c3ccccc3)C(=O)[C@H]2C1,nt,9.9,-1.2,nt,nt,nt
O=C(Nc1ccccc1Cl)c1ccccc1Oc1ccc(C(F)(F)F)cc1[N+](=O)[O-],-3.0,-21.2,1.6,1.3,105.1*,81.4*
CC(=O)/C=C/n1c(=S)oc2ccccc21,nt,nt,nt,nt,106.1*,115.8*
COc1ccncc1-c1ccc(C2=CC(=O)CC(C)(C)C2=O)cc1,nt,-12.6,-2.3,nt,nt,nt
CC(C)C[C@H](NC(=O)C1OC1C(=O)O)C(=O)NCCCCN=C(N)N (stereo not given in full),nt,nt,nt,nt,-4.0,nt
CCOC(=O)Cc1csc(NC(=O)NC2(C(F)(F)F)Oc3ccc(Cl)cc3O2)n1 (stereo not given),7.0,62.3*,-6.1,10.9,104.6*,111.3*
CCCCC1Cc2[nH]c(=S)[nH]c(=O)c2C(c2cccc3ccccc23)O1 (stereo not given),nt,nt,-0.1,nt,nt,nt
Fc1ccc(C2=Nc3cccc4cccc(c34)N2)cc1,0.2,-5.4,-0.7,1.2,-17.3,nt
Clc1ccc(-c2nc(N3CCCCC3)nc3ccccc23)cc1,-2.2,-6.6,4.4,-2.6,9.1,nt
Oc1ccc(F)cc1-c1cc(-c2ccc3c(c2)OCCO3)n[nH]1,1.9,-7.8,-5.1,1.3,98.9*,4.5
O=C(CCOc1cccc(Br)c1)Nc1ccc(F)c(S(=O)(=O)N2CCOCC2)c1,-1.6,-15.6,-0.5,-2.7,nt,nt
Cc1cc(NC(=O)CSc2nnc(NCc3ccccc3)s2)no1,-0.9,3.5,-0.5,-0.1,9.6,nt
COC(=O)Cn1c(=NC(=O)c2nc3ccccc3s2)sc2cc(S(N)(=O)=O)ccc21,1.7,1.1,-2.1,4.4,103.6*,-30.3
CCOc1ccc(-c2nnn(CC(=O)NCCc3c[nH]c4ccccc34)n2)cc1,0.9,-10.1,1.7,2.3,46.0,nt
CCCCn1c(SCc2nc(N)nc(N3CCCCC3)n2)nc2c1c(=O)n(C)c(=O)n2C,-1.1,12.5,0.3,0.5,98.0*,19.5
